The values below come from paper PMC11362829 (RSC Advances, 2024).

The target in data set [1] is T1, recombinant E. coli DXR enzyme (EcDXR) (Escherichia coli, UniProt P45568).
T1 sequence (P45568 1-398): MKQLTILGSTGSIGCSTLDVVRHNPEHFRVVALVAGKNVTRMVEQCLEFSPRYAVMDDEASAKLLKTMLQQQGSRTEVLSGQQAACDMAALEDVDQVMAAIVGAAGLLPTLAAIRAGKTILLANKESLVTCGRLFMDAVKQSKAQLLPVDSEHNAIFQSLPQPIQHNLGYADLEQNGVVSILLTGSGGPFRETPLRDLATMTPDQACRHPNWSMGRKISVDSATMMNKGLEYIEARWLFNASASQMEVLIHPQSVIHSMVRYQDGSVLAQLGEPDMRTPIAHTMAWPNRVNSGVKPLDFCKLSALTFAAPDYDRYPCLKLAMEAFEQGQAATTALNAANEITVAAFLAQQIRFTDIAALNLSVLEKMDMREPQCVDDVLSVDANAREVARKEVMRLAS
Nature of the data set: DXR enzyme inhibition assay. In kind it is biochemical. To be noted: for inhibition at 50 µM: read-out: % Inhibition at 50 μM, EcDXR, 50 μM; for inhibition at 100 µM: read-out: % Inhibition at 100 μM, in vitro EcDXR inhibition, 100 μM. In short, it runs like this: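 Recombinant E. coli DXR, assayed with a commercial kit following the vendor protocol. Test compound from a DMSO stock; final DMSO ~0.2% v/v or lower. Enzyme and compound pre-incubated with shaking for 10 minutes, then DXP added to start the reaction. NADPH consumption read kinetically at 340 nm. Inhibition taken at a single level or across five levels for IC50. IC50 from one representative experiment run in duplicate.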

Data set [2] has as its system M. tuberculosis H37Rv mc^2 6206. Put plainly: Screening against M. tuberculosis and MIC by Alamar Blue assay. To be noted: for MIC: Mycobacterium tuberculosis, H37RV, read-out: MIC against M. tuberculosis. The class given is cell-based.
A further data set relates to E. coli. Nature of the data set: Screening against ESKAPE pathogens: E. coli. In kind it is cell-based. In short, it runs like this:
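E. coli grown in LB at 37 °C with shaking at 200 rpm to turbidity, then diluted to OD600 0.02. Test compound freshly dissolved in DMSO and added at one of two single levels. Growth judged visually after 24 h at 37 °C against DMSO-treated controls.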

Data set [3] is described as follows: Dilution of DMSO stock with the aqueous assay buffer. The class given is physicochemical. The note with it: dilution for the 50 μM enzyme assay.

The structures appear in SMILES notation. ≈ marks a conversion by molar mass, not a printed value. Bounds are passed on as bounds.

Take `O=C(NCP(=O)(O)O)c1cccc(O)c1O` [Compound 21b, ((2,3-Dihydroxybenzamido)methyl)phosphonic acid]: the inhibition at 50 µM in data set [1] worked out at 68.4%.

On to `O=Cc1cccc(O)c1O` [Compound F9, 2,3-dihydroxy benzaldehyde], for which the inhibition at 100 µM in data set [1] was 86.5%.

As to `O=C(NC(c1ccccc1)P(=O)(O)O)c1cccc(O)c1O` (stereo not drawn) [Compound 21a, ((2,3-Dihydroxybenzamido)(phenyl)methyl)phosphonic acid], in data set [1], the inhibition at 50 µM was 66.5%. In data set [2] (200 μM), the “Effect on M. tuberculosis growth” value was “none of the tested compounds affected M. tuberculosis growth”.

Turning to `O=C(NCCCc1ccccc1)c1ccc2ccccc2c1O` [Compound 25c, 1-Hydroxy-N-(3-phenylpropyl)-2-naphthamide], the inhibition at 50 µM in data set [1] stood at 31.3%.

On to `O=C(NC(c1ccccc1)P(=O)(O)O)c1coc2ccccc2c1=O` (stereo not drawn) [Compound 23a, ((4-Oxo-4H-chromene-3-carboxamido)(phenyl)methyl)phosphonic acid], for which, in data set [1], the IC50 amounted to 6.09 µM and the inhibition at 50 µM came to 79.8%. The “Effect on M. tuberculosis growth” value in data set [2] (200 μM) is “none of the tested compounds affected M. tuberculosis growth”.

Turning to `O=CN(O)CCCP(=O)(O)O` [FSM, Fosmidomycin, reference compound], the inhibition at 100 µM in data set [1] turned out to be 100%.

As to `O=C(O)c1coc2ccccc2c1=O` [Compound F10, Chromone-3-carboxylic acid], the inhibition at 100 µM in data set [1] worked out at 100%.

Take `O=C(NC(c1cccc2ccccc12)P(=O)(O)O)c1ccc2ccccc2c1O` (stereo not drawn) [Compound 22d, ((1-Hydroxy-2-naphthamido)(naphthalen-1-yl)methyl)phosphonic acid]: in data set [1], the IC50 was found to be 4.44 µM and the inhibition at 50 µM stood at 73.7%. The “fold improvement in IC50 value compared to 22a” value in data set [1] (EcDXR IC50 compared to 22a) is listed as ~4 fold. In the data set on E. coli, the “Activity against E. coli” value was “inactive against E. coli”. Moreover, in data set [2] (500 μM), the “Effect on M. tuberculosis growth” value is listed as “inhibited M. tuberculosis growth”. Further, the MIC in data set [2] is 125 µM (≈ 50.9 µg/mL).

As to `CC(NC(=O)c1ccc2ccccc2c1O)P(=O)(O)O` (stereo not drawn) [Compound 22c, (1-(1-Hydroxy-2-naphthamido)ethyl)phosphonic acid], the inhibition at 50 µM in data set [1] is 84.2%.

Turning to `CC(NC(=O)c1ccccc1O)P(=O)(O)O` (stereo not drawn) [Compound 20c, (1-(2-Hydroxybenzamido)ethyl)phosphonic acid], in data set [3], the “Behaviour during dilution with the aqueous buffer” value (shortened to “Behaviour during dilution”) was “precipitated during dilution”.

For `O=C(NC(c1cccc2ccccc12)P(=O)(O)O)c1cccc(O)c1O` (stereo not drawn) [Compound 21d, ((2,3-Dihydroxybenzamido)(naphthalen-1-yl)methyl)phosphonic acid], the inhibition at 50 µM in data set [1] was found to be 78.5%.

As to `O=C(NC(c1cccc2ccccc12)P(=O)(O)O)c1ccccc1O` (stereo not drawn) [Compound 20d, ((2-Hydroxybenzamido)(naphthalen-1-yl)methyl)phosphonic acid], in data set [1], the IC50 amounted to 32.9 µM and the inhibition at 50 µM stood at 81.3%. Further, in data set [1] (EcDXR IC50 compared to 22d), the “folds less potent than 22d” value is ~8 fold. The “Effect on M. tuberculosis growth” value in data set [2] (500 μM) was “inhibited M. tuberculosis growth”. Besides, in data set [2], the MIC is > 250 µM.

Turning to `O=C(NC(c1ccc(Cl)c(Cl)c1)P(=O)(O)O)c1ccccc1O` (stereo not drawn) [Compound 20e, ((3,4-Dichlorophenyl)(2-hydroxybenzamido)methyl)phosphonic acid], in data set [3], the “Behaviour during dilution” value is reported as “precipitated during dilution”. Besides, the “Effect on M. tuberculosis growth” value in data set [2] (500 μM) is recorded as “inhibited M. tuberculosis growth”. The MIC in data set [2] is > 250 µM.

Consider `O=C(NCCc1ccccc1)c1ccc2ccccc2c1O` [Compound 25b, 1-Hydroxy-N-phenethyl-2-naphthamide], for which the inhibition at 50 µM in data set [1] worked out at 4.69%.

For the molecule `O=C(NC(c1ccccc1)P(=O)(O)O)c1ccc2ccccc2c1O` (stereo not drawn) [Compound 22a, ((1-Hydroxy-2-naphthamido)(phenyl)methyl)phosphonic acid], in data set [1], the half-maximal inhibitory concentration (IC50) was 16.9 µM and the inhibition at 50 µM was determined as 70.9%. In addition, the “folds lower potency than 22b” value in data set [1] (EcDXR IC50 compared to 22b) is recorded as ~57 fold. For the same molecule, the “Effect on M. tuberculosis growth” value in data set [2] (200 μM) is given as “none of the tested compounds affected M. tuberculosis growth”.

Regarding `O=C(NCc1ccccc1)c1ccc2ccccc2c1O` [Compound 25a, N-Benzyl-1-hydroxy-2-naphthamide], the “% Inhibition at 50 μM” value in data set [1] (EcDXR, 50 μM) amounted to 30.4%. For the same molecule, the inhibition at 50 µM in data set [1] worked out at 30%.

Consider `O=C(O)c1ccccc1O` [Compound F12, Salicylic acid], for which, in data set [1], the inhibition at 100 µM worked out at 87.4%.

As for `CC(NC(=O)c1cccc(O)c1O)P(=O)(O)O` (stereo not drawn) [Compound 21c, (1-(2,3-Dihydroxybenzamido)ethyl)phosphonic acid], the inhibition at 50 µM in data set [1] is 60.1%.

Consider `O=C(O)c1cccc(O)c1O` [Compound F2, 2,3-Dihydroxy benzoic acid], for which the inhibition at 100 µM in data set [1] came to 93.3%.

Turning to `O=C(NCP(=O)(O)O)c1ccc2ccccc2c1O` [Compound 22b, ((1-Hydroxy-2-naphthamido)methyl)phosphonic acid], in data set [1], the IC50 was found to be 0.29 µM and the inhibition at 50 µM is 76.3%. In addition, the “Activity against E. coli” value with E. coli is “inactive against E. coli”. Further, the “Effect on M. tuberculosis growth” value in data set [2] (500 μM) was “inhibited M. tuberculosis growth”. In addition, the MIC in data set [2] was > 250 µM.

As for `O=C(O)c1ccc2ccccc2c1O` [Compound F7, 1-Hydroxy-2-naphthoic acid], in data set [1], the inhibition at 100 µM was found to be 100%.

Take `O=C(NC(c1ccccc1)P(=O)(O)O)c1ccccc1O` (stereo not drawn) [Compound 20a, ((2-Hydroxybenzamido)(phenyl)methyl)phosphonic acid]: in data set [1], the IC50 is 33.2 µM and the inhibition at 50 µM worked out at 94.6%. The “fold less potency than its counterpart 22a” value in data set [1] (EcDXR IC50 compared to 22a) is ~2 fold. Further, in data set [2] (200 μM), the “Effect on M. tuberculosis growth” value is “none of the tested compounds affected M. tuberculosis growth”.

Consider `O=C(NCP(=O)(O)O)c1ccccc1O` [Compound 20b, ((2-hydroxybenzamido)methyl)phosphonic acid], for which, in data set [3], the “Behaviour during dilution” value was “precipitated during dilution”.
